Sampled rows, rich in hits. Any-hit rate of the full collection: about 0.79%.
hIAP block – blocks human intestinal alkaline phosphatase. P09923. purified IAP, CDP-Star luminescence, 30 min. inhibition, % at 10 µM. 0.12% of 330,000 active;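 active = inhibition reaching a set limit with compound at 10 µM in the primary screen, cut at about 35% in these data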;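 note: plate controls were DMSO wells with enzyme for no effect and no-enzyme buffer wells for full effect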
Target sequence (P09923 whole entry, looked up): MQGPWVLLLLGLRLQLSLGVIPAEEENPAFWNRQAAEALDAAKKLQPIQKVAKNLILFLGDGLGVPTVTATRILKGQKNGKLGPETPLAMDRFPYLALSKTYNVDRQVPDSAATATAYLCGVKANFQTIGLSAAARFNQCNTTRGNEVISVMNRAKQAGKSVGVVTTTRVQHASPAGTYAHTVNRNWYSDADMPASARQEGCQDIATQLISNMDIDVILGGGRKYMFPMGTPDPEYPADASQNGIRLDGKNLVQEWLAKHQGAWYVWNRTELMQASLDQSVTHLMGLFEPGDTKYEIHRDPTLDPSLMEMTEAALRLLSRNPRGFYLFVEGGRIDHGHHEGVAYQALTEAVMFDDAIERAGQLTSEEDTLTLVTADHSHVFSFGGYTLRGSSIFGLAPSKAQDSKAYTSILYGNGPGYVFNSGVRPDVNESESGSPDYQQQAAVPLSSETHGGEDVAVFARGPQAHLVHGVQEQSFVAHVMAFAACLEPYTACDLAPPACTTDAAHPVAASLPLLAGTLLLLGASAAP
mIAP inh – blocks mouse intestinal alkaline phosphatase; purified mouse IAP, CDP-Star luminescence, 30 min; inhibition, % at 10 µM; 0.2% of 330,000 active;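 active = inhibition of at least 40% at 10 µM in the primary screen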;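 note: plate controls were DMSO with enzyme for no effect and no enzyme wells for full effect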
bIAP inh – intestinal alkaline phosphatase (bovine) inhibition | inhibition, % at 20 µM | purified bovine IAP, CDP-star luminescence, 30 min | 190,000 tested, under 10 active;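 active = over 50% inhibition of intestinal alkaline phosphatase at 20 µM in the single-dose screen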
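Assay system – bovine IAP enzyme · Quantity – bovine IAP at 1/65,000,000 final dilution · Detection – CDP-star luminescence signal · Times – 30 min reaction at room temperature · Also added – CDP-star substrate at 30 µM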
bIAP act – increases bovine intestinal alkaline phosphatase activity; purified bovine IAP, CDP-star luminescence, 30 min; hits give high values; fold of DMSO-control signal, blank-subtracted; 0.17% of 200,000 active; AID 1016; activation factor at 20 µM;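 active = activation factor of 2 or more at 20 µM, a signal rise over negative controls twice the positive control's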
hIAP act – human IAP activation | P09923 | 0.16% of 330,000 active | purified human IAP, CDP-Star luminescence, 30 min; hits give high values; 1 = vehicle-only enzyme, 0 = enzyme-free background | activation factor at 10 µM | AID 2524;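 active = activation factor of the enzyme at least 2-fold when tested at 20 µM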
mIAP act – mouse IAP activation; activation factor at 10 µM; 0.24% of 330,000 active; muIAP, CDP-Star luminescence, 30 min; hits give high values; 1 = vehicle-only enzyme signal, 0 = enzyme-free wells;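 active = activation factor of at least 2 at 20 µM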
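Assay system: mouse IAP enzyme / Compound: DMSO-dissolved test compounds / Timing: 30 min, room temperature / Measured by: luminescence from enzymatic CDP-Star hydrolysis / Control set: DMSO-only wells, enzyme-free buffer wells as negative control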
mIAP inh confirm – mouse IAP inhibition confirmation. shares compounds with mIAP inh. purified mouse IAP, CDP-Star luminescence, 30 min. inhibition, % at 10 µM. 4.7% of 11,000 active;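 active = inhibition of at least 40% at 10 µM in either of the two replicates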;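 note: plate controls were DMSO wells with enzyme for no effect and buffer wells lacking enzyme for full effect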
* marks the source's active call; other numbers are inactive results; i = inactive; · = no result shown.

SMILES	hIAP block	mIAP inh	bIAP inh	bIAP act	hIAP act	mIAP act	mIAP inh confirm
CC[n+]1c(/C=C/N(C)c2ccccc2)oc2ccc(Cl)cc21	-2	2	-2	1	1	0.98	·
Cc1nn(C)c(C)c1CNC(=O)Nc1cccc(Cl)c1	-11	-23	-4	1	1.1	1.2	·
COC(=O)c1ccccc1NCc1cc(=O)oc2cc(O)c(O)cc12	26	44*	·	·	0.74	0.56	44*
Cc1cccc(-c2nc(NCCCN3CCOCC3)c3ccccc3n2)c1	-11	5	3	1	1.1	0.95	·
Cc1onc(-c2ccccc2)c1CNC(=O)Nc1ccc(F)cc1F	-19	-44	·	·	1.2	1.4	·
O=C(Nc1cccc(-c2cccc(F)c2)c1)C1CCN(CC2CCOC2)CC1 (configuration not stated)	-96	-79	·	·	2	1.8	·
Nc1nc(-c2ccco2)c(-c2ccco2)s1	25	67*	22	0.8	0.75	0.33	69*
CC(C)OC(=O)NCCOC(=O)Nc1cccc(Cl)c1	-9	-103	14	0.9	1.1	2*	-112
COc1ccc(-c2csc(NC(=S)NC(=O)c3ccccc3)n2)cc1Br	-18	10	·	·	1.2	0.9	·
O=C1C(Nc2ccccc2)=C(N2CCCCC2)C(=O)c2ccccc21	4	0	16	0.8	0.96	1	·
O=C1/C(=C/c2ccccc2F)SC(=S)N1CCC(=O)N1CCCCC1CCO (configuration not stated)	-21	4	·	·	1.2	0.95	·
CSc1cccc(NC(=O)C2CCN(S(=O)(=O)c3ccc(F)cc3)CC2)c1	-40	-205	-17	1.2	1.4	3*	-98
Cc1csc(NC(=O)CSc2sc3c(O)cc(=O)[nH]c3c2C#N)n1	16	47*	·	·	0.84	0.53	68*
O=C(O)c1ccc(CSc2n[nH]c(-c3ccco3)n2)cc1	-5	58*	12	0.9	1.1	0.42	86*
CC(=O)NCc1ccc(-c2csc(N)n2)s1	12	72*	9	0.9	0.88	0.28	77*
COc1cc(-c2nnc(SCc3cc(=O)oc4cc(O)c(O)cc34)o2)cc(OC)c1OC	11	69*	6	0.9	0.89	0.31	73*
CCOC(=O)[C@H]1[C@H]2COc3ccccc3[C@@H]2N2C(=O)c3c(C)cc(C)cc3NC(=O)[C@@]12C	-6	-6	·	·	1.1	1.1	·
CCc1cc(Cn2nc(-c3ccccc3)cc2C(=O)NCc2cccc(Br)c2)on1	7	i	·	·	0.93	6.6*	-180
COCCn1cnnc1SCC(=O)Nc1sc2c(c1C#N)CCC2	-10	4	·	·	1.1	0.96	·
O=C(NCc1ccco1)c1ccccc1Br	-2	-8	5	1	1	1.1	·
CSc1cccc(NC(=O)Nc2ccccc2)c1	-6	-177	26	0.7	1.1	2.8*	-110
O=C(O)CCN1C(=O)/C(=C\c2ccc(-c3nc4ccccc4s3)o2)SC1=S	-19	53*	·	0.4	1.2	0.47	62*
Cc1ccc(NC2=NC3(CCCC3)N=C(N)N2)c(C)c1	-7	-3	-10	1.1	1.1	1	·
Cc1ccc(NC(=S)Nc2ccc(OC(F)F)c(Cl)c2)cc1Cl	·	·	22	0.8	·	·	·
O=C(NCCO)Nc1ccc2nc(-c3ccco3)c(-c3ccco3)nc2c1	-6	42*	7	0.9	1.1	0.58	49*
Cc1ccc(C)c(CN2CCC(CNC(=O)Nc3ccc(C)c(C)c3)CC2)c1	-27	-291	·	·	1.3	3.9*	-121
CCN(C(=O)COC(=O)c1ccc(O)cc1)c1cccc2ccccc12	-7	-7	·	·	1.1	1.1	·
O=C(CN1C(=O)CSc2ccccc21)N/N=C/c1ccco1	-19	-7	·	·	1.2	1.1	·
COc1ccccc1NS(=O)(=O)c1cc(NC(=O)Nc2cccc(C)c2)ccc1N1CCCCC1	-24	-457	8	0.9	1.2	5.6*	-278
